≈ marks a conversion by molar mass, not a printed value.
Key:
Staphylococcus aureus [1] = assay: Antibacterial activity against methicillin-resistant Staphylococcus aureus ATCC 33591 after 24 hrs by broth microdilution method; format: functional; settings: ATCC 33591, 24 h
How it was run: (§1)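 Broth microdilution following NCCLS M7-A6 (2003), with inoculum at the recommended densities. Isolates were placed into panel wells with an autoinoculator and grown in cation-adjusted Mueller-Hinton broth at 35°C in ambient air for overnight to 24 h. Panels were read by eye, and the MIC was taken as no visible growth.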

Staphylococcus aureus [2] = assay: Antibacterial activity against methicillin-resistant Staphylococcus aureus 78-13607A after 24 hrs by broth microdilution method; format: functional; how it was run: as §1

Row | SMILES | MIC (Staphylococcus aureus [1]) | MIC (Staphylococcus aureus [2])
1 | O=C(N[C@H](CO)[C@H](O)c1ccc([N+](=O)[O-])cc1)C(Cl)Cl [CHLORAMPHENICOL] | > 16 µg/mL | 
2 | Cc1onc(-c2ccccc2)c1C(=O)N[C@@H]1C(=O)N2[C@@H]1SC(C)(C)[C@@H]2C(=O)O [OXACILLIN] | > 8 µg/mL | 8 µg/mL (≈ 19.9 µM)
3 | CCCCCCCCCCCCO[C@@H]1O[C@@H](C)[C@H](O[C@@H]2O[C@@H](C)[C@H](OC(C)=O)[C@@H](O[C@@H]3O[C@@H](C)[C@H](OC(C)=O)[C@@H](O[C@@H]4O[C@@H](C)[C@H](O)[C@@H](OC(C)=O)[C@H]4O)[C@H]3OC(C)=O)[C@H]2O)[C@@H](O)[C@H]1O | 8 µg/mL (≈ 8.52 µM) | 16 µg/mL (≈ 17 µM)

— ChEMBL document CHEMBL1157314, “Antibacterial, partially acetylated oligorhamnosides from Cleistopholis patens” (2006)
